For one assay, the target named is P2Y1 receptor (Mus musculus, UniProt P49650). Nature of the assay: Competition binding against [125I]MRS2500 in MIN6 cell membranes.
Assay [1] concerns MIN6 cells. Nature of the assay: Insulin secretion assay. Particulars: for EC50: read-out: EC50 insulin secretion, 1 h, n=3. The assay is classed as cell-based, mouse. The method, boiled down: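 Cells were seeded at 40,000/well and cultured 48 h in DMEM at 37°C, then preincubated 1 h in KRBB with 3.3 mM glucose and 0.3% albumin. Secretion was stimulated 1 h at 37°C in KRBB with 16.7 mM glucose (or a glucose series) ± agonist, with or without P2Y1/P2Y13 antagonists (30 μM) or a P2Y6 antagonist (10 μM). Insulin was measured by ELISA against a mouse insulin standard; n=3.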

Assay [2] has as its system MIN6 cells. Nature of the assay: Inositol phosphate. The conditions noted are these: read-out: EC50 accumulation of intracellular IP3; 30 min at 37°C, 20 mM lithium chloride, n=3. Format: cell-based, mouse. In a few lines: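 MIN6 cells were grown to 80% confluence with myo-[3H]-inositol (2 μCi/ml) for 48 h. They were then exposed to P2Y ligand or buffer with 20 mM LiCl for 30 min at 37°C. The reaction was stopped with cold 20 mM formic acid, and supernatants were neutralized with NH4OH. Samples went through AG1-X8 anion exchange, with total IP3 eluted by 1 M ammonium formate/0.1 M formic acid and counted by scintillation; n=3.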

The test system of assay [3] is MIN6 cells. Nature of the assay: TNF-α induced apoptosis, HO342/PI nuclei staining, fluorescence microscopy. Particulars: TNF-α 50 ng/ml; for nuclei/cells double stained with HO342 and PI: agonist 10 μM where present. The assay is classed as cell-based, mouse. The method, boiled down: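 MIN6 cells were grown 48 h on coverslips, then moved to DMEM with 5% FBS. Cells were pretreated 30 min with 10 μM agonist, which stayed present, then given TNF-α 50 ng/ml (16 h per methods; legend gives staining after 24 h); PBS alone was the negative control. Staining used PI 10 μg/ml plus HO342 20 μg/ml for 10 min, viewed by fluorescence microscopy at 365 nm excitation. Condensed or fragmented blue, pink or red nuclei were scored apoptotic.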

For assay [4], the system named is MIN6 cells. Nature of the assay: TNF-α induced apoptosis, PI flow cytometry. The assay is classed as cell-based, mouse. The conditions noted are these: TNF-α 50 ng/ml, 24 h; for cell death (sub-G1 peak): agonist pretreatment where present. The method, boiled down:
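Cells were grown in 6-well plates, pretreated with agonist (10 μM, 30 min, kept present), and exposed to TNF-α 50 ng/ml. At 24 h after induction, cells were trypsinized, stained with PI (10 μg/ml) for 30 min, and analyzed by flow cytometry. Cell death was scored as the percentage of cells with sub-G1 DNA content.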
(In general: In flow cytometry, cells or beads pass a laser one at a time.)

A further assay deals with P2Y4. Particulars: read-out: EC50 PLC activation; P2Y4, transfected astrocytoma cells; cited from earlier work.
For the next assay, the system named is P2Y6. The conditions noted are these: read-out: EC50 PLC activation; P2Y6, transfected astrocytoma cells; cited from earlier work.
Another assay concerns P2Y2. Particulars: read-out: EC50 PLC activation; P2Y2, transfected astrocytoma cells; cited from earlier work.
A further assay addresses mouse P2Y1 receptor (Mus musculus, UniProt P49650). Description: Saturation binding of [125I]MRS2500 in MIN6 cell membranes. Particulars: n=3. In a few lines: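 Membranes came from MIN6 cells at 80% confluence: homogenized, cleared at 100 × g for 5 min, Polytron-homogenized in 50 mM Tris-HCl pH 7.4, and pelleted at 20,000 × g for 20 min at 4°C. They were incubated with 0.2–7.2 nM [125I]MRS2500 in 50 mM Tris, MgCl2, pH 7.4, for 60 min at 4°C. Nonspecific binding used 10 μM unlabelled ligand. Bound ligand was collected on GF/B filters; Bmax was expressed per mg protein (BCA) and KD from saturation/Scatchard analysis; n=3.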

[5] abbreviates: against [125I]MRS2500, MIN6 cell membranes, mean ± s.e.m. of three experiments.

Where two headings read alike, the source gives them in different places.

Sequence of P2Y1 receptor (P49650 whole entry): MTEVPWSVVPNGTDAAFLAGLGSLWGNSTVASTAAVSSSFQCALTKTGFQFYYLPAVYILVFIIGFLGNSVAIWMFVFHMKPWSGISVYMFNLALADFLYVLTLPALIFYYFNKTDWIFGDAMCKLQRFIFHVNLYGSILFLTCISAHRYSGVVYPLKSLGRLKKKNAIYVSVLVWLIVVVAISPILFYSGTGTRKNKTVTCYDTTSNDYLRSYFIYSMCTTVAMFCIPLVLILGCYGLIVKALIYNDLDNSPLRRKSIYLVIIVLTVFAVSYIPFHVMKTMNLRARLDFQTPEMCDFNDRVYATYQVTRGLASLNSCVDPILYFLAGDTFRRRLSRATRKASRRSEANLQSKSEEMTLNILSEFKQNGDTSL
Sequence of mouse P2Y1 receptor (P49650 whole entry): as above

On to `Nc1ncnc2c1ncn2[C@@H]1O[C@H](COP(=O)(O)OP(=O)(O)O)[C@@H](O)[C@H]1O` [ADP], for which the inhibitory constant (Ki) at P2Y1 receptor (setting [5]) stood at 335 ± 3.9 nM. Also, the “effect on insulin release” value in the assay on MIN6 cells [1] (agonist 10 μM, 16.7 mM glucose) is “stimulated insulin release”. The “concentration at which insulin secretion was maximal” value in the assay on MIN6 cells [1] (concentration response studies, 16.7 mM glucose) was 10 µM.
Molecule `CNc1ncnc2c1ncn2[C@H]1C[C@H](OP(=O)(O)O)[C@@H](COP(=O)(O)O)O1` [MRS2179, N^6-methyl-2′-deoxyadenosine-3′,5′-bisphosphate] came in with a Ki at P2Y1 receptor of 49.8 ± 0.23 nM.
`CNc1nc(Cl)nc2c1ncn2[C@H]1C[C@H](OP(=O)(O)O)[C@]2(COP(=O)(O)O)C[C@H]12` [MRS2279, 2-chloro-N^6-methyl-(N)-methanocarba-2′-deoxyadenosine-3′,5′-bisphosphate] displayed a Ki at P2Y1 receptor (setting [5]) of 6.86 ± 0.12 nM.
With `CSc1nc(N)c2ncn(C3CC(O)C4(COP(=O)(O)OP(=O)(O)O)CC34)c2n1` (stereo not drawn) [MRS2365, (N)-methanocarba-2′-deoxy-2-methylthio-adenosine-5′-diphosphate], the EC50 with MIN6 cells [1] (16.7 mM glucose) was 25.8 ± 5.6 nM.
Take `CNc1nc(I)nc2c1ncn2[C@H]1C[C@H](OP(=O)(O)O)[C@]2(COP(=O)(O)O)C[C@H]12` [MRS2500, 2-iodo-N^6-methyl-(N)-methanocarba-2′-deoxyadenosine-3′,5′-bisphosphate]: the Ki at P2Y1 receptor (setting [5]) is 2.92 ± 0.21 nM.
Consider `S=C=Nc1cccc(NC(=S)NCCCCNC(=S)Nc2cccc(N=C=S)c2)c1` [MRS2578], for which the “effect of antagonist on insulin secretion induced by Up3U” value in the assay on MIN6 cells [1] (antagonist 10 μM, Up3U 10 μM) is “significantly blocked”.
Consider `O=c1ccn([C@@H]2O[C@H](COP(=O)(O)OP(=O)(O)OP(=O)(O)OC[C@@H]3O[C@@H](n4ccc(=O)[nH]c4=O)C(O)[C@@H]3O)[C@H](O)C2O)c(=O)[nH]1` (stereo partly drawn) [Up3U, P^1,P^4-di(uridine 5′-)triphosphate], for which the EC50 with MIN6 cells [2] is 29 ± 7.3 nM; in the assay with P2Y4, 870 ± 110 nM; in the assay on MIN6 cells [1] (16.7 mM glucose), 30.7 ± 12.7 nM; in the assay with P2Y6, 270 ± 70 nM; in the assay on P2Y2 it was 1310 ± 210 nM. In the assay with MIN6 cells [3] (agonist 10 μM), the “cells homogeneously stained only with HO342” value is “more than 80%”. The “cytoprotection against TNF-α induced apoptosis (microscopy)” value in the assay with MIN6 cells [3] (agonist 10 μM pretreatment) was “significant cytoprotection”. The “nuclei/cells double stained with HO342 and PI” value in the assay with MIN6 cells [3] is listed as ~ 10%. For the same molecule, the “reduction of cell death compared to TNF-α alone” value with MIN6 cells [4] (agonist pretreatment) is reported as “significant reduction in cell death”. Also, the “cell death (sub-G1 peak)” value in the assay with MIN6 cells [4] is recorded as 25%. Further, in the assay with MIN6 cells [1] (3.3 mM glucose, data not shown), the “effect on insulin secretion at low glucose” value was “did not show any significant effect”. Further, the “increase in insulin secretion compared with glucose alone” value in the assay with MIN6 cells [1] (agonist 10 μM, 35 mM glucose) turned out to be 2 fold.
For `CNc1nc(I)nc2c1ncn2[C@H]1C[C@H](OP(=O)(O)O)[C@]2(COP(=O)(O)O)C[C@H]12` [[^125I]MRS2500], on mouse P2Y1 receptor, the Bmax is 307±22 fmol receptor per mg protein. Moreover, the Kd on mouse P2Y1 receptor (saturation binding, 60 min at 4° C) was 4.74 ± 0.47 nM.
Turning to TNF-α, the “nuclei/cells double stained with HO342 and PI” value with MIN6 cells [3] was 30-40%. Also, in the assay on MIN6 cells [4], the “cell death (sub-G1 peak)” value was found to be 54%.

As usually defined, the Ki is a dissociation constant, usually derived from enzyme kinetics or from competition with a known ligand. A low value points to higher affinity. What is called EC50 is the midpoint of the concentration-response curve. As a reminder, the Kd is the concentration at which binding is half-saturated. A high value points to weaker binding.
